Experimental data: ChEMBL document CHEMBL1144974, “Design, synthesis, and activity of novel cis- and trans-3,6-disubstituted pyran biomimetics of 3,6-disubstituted piperidine as potential ligands for the dopamine transporter” (Bioorg Med Chem Lett, 2003)

Legend:
[1] = molecular target: Sodium-dependent dopamine transporter (Rattus norvegicus, UniProt P23977); test: Inhibition of binding of [3H]WIN-35 428 to (DAT) dopamine transporter in rat striatum; type: tissue-based
[2] = molecular target: Norepinephrine transporter (Rattus norvegicus, UniProt Q9WTR4); test: Inhibition of binding of [3H]nisoxetine to (NET) norepinephrine transporter in rat striatum; type: tissue-based
Chain of Norepinephrine transporter (Q9WTR4 whole entry): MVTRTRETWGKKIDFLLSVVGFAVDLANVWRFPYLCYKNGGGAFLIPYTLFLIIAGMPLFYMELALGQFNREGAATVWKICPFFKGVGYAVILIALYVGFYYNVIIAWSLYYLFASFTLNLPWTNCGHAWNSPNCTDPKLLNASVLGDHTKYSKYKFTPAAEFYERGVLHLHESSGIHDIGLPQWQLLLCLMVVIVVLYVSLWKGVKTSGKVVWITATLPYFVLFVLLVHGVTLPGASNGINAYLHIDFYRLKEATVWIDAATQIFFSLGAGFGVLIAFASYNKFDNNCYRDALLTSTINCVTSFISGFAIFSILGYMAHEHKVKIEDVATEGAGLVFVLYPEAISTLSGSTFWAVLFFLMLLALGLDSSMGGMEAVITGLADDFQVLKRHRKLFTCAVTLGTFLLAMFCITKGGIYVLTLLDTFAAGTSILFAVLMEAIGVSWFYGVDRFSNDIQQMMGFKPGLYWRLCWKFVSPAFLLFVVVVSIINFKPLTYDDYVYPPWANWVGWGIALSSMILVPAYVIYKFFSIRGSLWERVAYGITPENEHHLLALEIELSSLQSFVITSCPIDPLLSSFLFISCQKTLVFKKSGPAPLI
Method in brief: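 Radioligand displacement of [3H]nisoxetine labelling NET; other binding conditions are referred to earlier work. Values are means ± SEM of three independent experiments, each assayed in triplicate.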

[3] = species on record: Rattus norvegicus; test: Inhibition of [3H]DA dopamine (DA) reuptake activity; type: functional
[4] = molecular target: Sodium-dependent serotonin transporter (Rattus norvegicus, UniProt P31652); test: Inhibition of binding of [3H]citalopram to (SERT) serotonin transporter in rat striatum; type: tissue-based
Chain of Sodium-dependent serotonin transporter (P31652 whole entry): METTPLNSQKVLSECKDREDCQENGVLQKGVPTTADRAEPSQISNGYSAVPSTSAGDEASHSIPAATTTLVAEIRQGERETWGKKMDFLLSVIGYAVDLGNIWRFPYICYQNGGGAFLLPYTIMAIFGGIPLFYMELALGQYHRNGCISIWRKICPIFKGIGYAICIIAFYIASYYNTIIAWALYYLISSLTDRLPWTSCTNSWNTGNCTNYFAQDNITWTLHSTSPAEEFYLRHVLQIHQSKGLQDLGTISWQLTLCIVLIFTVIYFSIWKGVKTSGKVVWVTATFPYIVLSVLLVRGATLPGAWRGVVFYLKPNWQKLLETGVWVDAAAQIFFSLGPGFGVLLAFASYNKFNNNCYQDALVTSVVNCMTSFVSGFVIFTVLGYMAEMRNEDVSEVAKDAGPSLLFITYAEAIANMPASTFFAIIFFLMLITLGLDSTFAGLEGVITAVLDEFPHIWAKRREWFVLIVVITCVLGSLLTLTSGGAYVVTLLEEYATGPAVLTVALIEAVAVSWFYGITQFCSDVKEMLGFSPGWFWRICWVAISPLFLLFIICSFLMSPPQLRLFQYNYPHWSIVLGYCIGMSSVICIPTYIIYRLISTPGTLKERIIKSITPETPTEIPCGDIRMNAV

Chain of Sodium-dependent dopamine transporter (P23977 whole entry): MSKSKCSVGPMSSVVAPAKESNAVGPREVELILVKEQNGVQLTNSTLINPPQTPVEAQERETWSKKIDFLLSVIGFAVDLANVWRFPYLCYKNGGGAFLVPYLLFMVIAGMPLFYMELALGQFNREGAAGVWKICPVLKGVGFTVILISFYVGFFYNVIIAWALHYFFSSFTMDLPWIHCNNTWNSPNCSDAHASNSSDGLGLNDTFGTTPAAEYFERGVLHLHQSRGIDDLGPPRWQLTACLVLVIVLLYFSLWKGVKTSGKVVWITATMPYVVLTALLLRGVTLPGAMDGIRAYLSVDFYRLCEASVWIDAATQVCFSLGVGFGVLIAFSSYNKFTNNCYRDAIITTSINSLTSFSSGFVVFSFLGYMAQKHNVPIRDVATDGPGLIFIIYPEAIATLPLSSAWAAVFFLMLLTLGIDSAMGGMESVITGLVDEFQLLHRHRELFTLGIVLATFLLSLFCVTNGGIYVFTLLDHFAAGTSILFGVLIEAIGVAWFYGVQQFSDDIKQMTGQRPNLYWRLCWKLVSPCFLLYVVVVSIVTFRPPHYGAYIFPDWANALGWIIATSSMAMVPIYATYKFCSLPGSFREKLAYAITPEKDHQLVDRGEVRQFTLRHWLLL

Row | Compound | IC50 [1] [nM] | IC50 [2] [nM] | IC50 [3] [nM] | IC50 [4] [nM]
1 | Fc1ccc(CNC2CCC(C(c3ccccc3)c3ccccc3)NC2)cc1 (configuration not stated) | 32.5 | 1020 | 45.7 | 2220
2 | O=[N+]([O-])c1ccc(CNC2CCC(C(c3ccccc3)c3ccccc3)OC2)cc1 (racemic) | 38.3 |  | 102 | 
3 | COc1ccc(CNC2CCC(C(c3ccccc3)c3ccccc3)OC2)cc1 (racemic) | 84 |  | 59.5 | 
4 | N#Cc1ccc(CNC2CCC(C(c3ccccc3)c3ccccc3)OC2)cc1 (racemic) |  | 1580 |  | 863
5 | Fc1ccc(CNC2CCC(C(c3ccccc3)c3ccccc3)OC2)cc1 (racemic) | 163 | 232 | 156 | 1860
6 | Fc1ccc(CNC2CCC(C(c3ccccc3)c3ccccc3)OC2)cc1 (single isomer, unassigned) | 313 | 12700 |  | 8410
